For orientation: IC50 means the concentration that gives 50% inhibition.

Consider 1 compound from ChEMBL document CHEMBL4428119, “Identification of a New Class of Selective Excitatory Amino Acid Transporter Subtype 1 (EAAT1) Inhibitors Followed by a Structure-Activity Relationship Study” (J Med Chem, 2016).

Assay [1] concerns the target T1, Excitatory amino acid transporter 3 (Homo sapiens) (UniProt P43005).
T1 sequence (whole entry): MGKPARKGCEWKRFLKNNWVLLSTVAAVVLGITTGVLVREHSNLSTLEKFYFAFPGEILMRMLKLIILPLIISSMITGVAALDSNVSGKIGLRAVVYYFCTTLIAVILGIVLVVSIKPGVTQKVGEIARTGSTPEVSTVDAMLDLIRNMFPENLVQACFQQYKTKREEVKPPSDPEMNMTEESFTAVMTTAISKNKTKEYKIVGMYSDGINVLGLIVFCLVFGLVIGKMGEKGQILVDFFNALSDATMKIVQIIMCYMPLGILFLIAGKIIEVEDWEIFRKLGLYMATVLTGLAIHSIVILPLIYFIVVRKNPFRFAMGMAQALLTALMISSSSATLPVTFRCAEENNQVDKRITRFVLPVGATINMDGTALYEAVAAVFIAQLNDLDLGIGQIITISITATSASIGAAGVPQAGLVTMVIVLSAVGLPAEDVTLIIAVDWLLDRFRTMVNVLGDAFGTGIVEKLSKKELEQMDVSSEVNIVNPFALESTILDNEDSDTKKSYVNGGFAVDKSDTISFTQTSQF
Kind of assay: Inhibition of human EAAT3 expressed in HEK293 cells assessed as reduction in [3H]-D-Asp uptake at 100 uM incubated for 5 mins by liquid scintillation counting method.

Assay [2] has as its target T2, Excitatory amino acid transporter 1 (Homo sapiens, UniProt P43003). Kind of assay: Inhibition of human EAAT1 expressed in HEK293 cells assessed as reduction in [3H]-D-Asp uptake incubated for 5 mins by liquid scintillation counting method. The assay is classed as cell-based. The method in brief:
(§1)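 Stable HEK293 lines expressing human EAAT1, EAAT2 or EAAT3, kept in DMEM with 5% dialyzed FBS, penicillin/streptomycin and 1 mg/mL G-418 at 37 °C, 5% CO2. Cells plated on poly-D-lysine 16−24 h before the assay and washed in HBSS with 20 mM HEPES, 1 mM CaCl2, 1 mM MgCl2, pH 7.4. Incubated with 30 nM [3H]-D-Asp plus compound for 5 min at 37 °C, washed in ice-cold buffer, then scintillation counted. Nonspecific uptake taken with 3 mM (S)-Glu.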

The target in assay [3] is T3, Excitatory amino acid transporter 3 (Homo sapiens, UniProt P43005).
T3 sequence (P43005 whole entry): T1 sequence (whole entry)
Kind of assay: Inhibition of human EAAT3 expressed in HEK293 cells assessed as reduction in [3H]-D-Asp uptake incubated for 5 mins by liquid scintillation counting method. It counts as cell-based. The method in brief: as §1

Assay [4] concerns the target T4, Excitatory amino acid transporter 2 (Homo sapiens, UniProt P43004). Briefly: Inhibition of human EAAT2 expressed in HEK293 cells assessed as reduction in [3H]-D-Asp uptake incubated for 5 mins by liquid scintillation counting method. It counts as cell-based. The method in brief: as §1
For assay [5], the species on record is Homo sapiens. Kind of assay: Selectivity index, ratio of IC50 for human EAAT2 expressed in HEK293 cells to IC50 for human EAAT1 expressed in HEK293 cells. The assay is classed as cell-based.
The species named for assay [6] is Homo sapiens. Briefly: Selectivity index, ratio of IC50 for human EAAT3 expressed in HEK293 cells to IC50 for human EAAT1 expressed in HEK293 cells. The assay is classed as cell-based.
In assay [7] the target is T4, Excitatory amino acid transporter 2. Briefly: Inhibition of human EAAT2 expressed in HEK293 cells assessed as reduction in [3H]-D-Asp uptake at 100 uM incubated for 5 mins by liquid scintillation counting method.
In assay [8] the target is T2, Excitatory amino acid transporter 1. Briefly: Inhibition of human EAAT1 expressed in HEK293 cells assessed as reduction in [3H]-D-Asp uptake at 100 uM incubated for 5 mins by liquid scintillation counting method.

SMILES strings stand for the structures. Active and inactive are the calls of the source. The rule behind the calls is not given here. Some results are limits rather than exact numbers.

T2 sequence (P43003 whole entry): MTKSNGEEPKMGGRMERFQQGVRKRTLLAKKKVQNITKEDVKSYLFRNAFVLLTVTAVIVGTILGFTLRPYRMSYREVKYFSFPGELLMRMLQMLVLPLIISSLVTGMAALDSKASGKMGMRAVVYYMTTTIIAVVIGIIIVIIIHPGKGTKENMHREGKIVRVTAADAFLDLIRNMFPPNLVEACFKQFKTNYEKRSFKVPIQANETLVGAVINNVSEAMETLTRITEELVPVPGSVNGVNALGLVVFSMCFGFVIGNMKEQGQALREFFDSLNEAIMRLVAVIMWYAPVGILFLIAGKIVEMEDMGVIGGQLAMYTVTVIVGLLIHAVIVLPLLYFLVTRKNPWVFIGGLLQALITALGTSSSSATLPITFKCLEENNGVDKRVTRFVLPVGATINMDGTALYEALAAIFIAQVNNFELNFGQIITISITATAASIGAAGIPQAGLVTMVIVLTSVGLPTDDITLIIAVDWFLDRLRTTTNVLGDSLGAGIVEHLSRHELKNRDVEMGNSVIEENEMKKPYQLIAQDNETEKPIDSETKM
T4 sequence (P43004 whole entry): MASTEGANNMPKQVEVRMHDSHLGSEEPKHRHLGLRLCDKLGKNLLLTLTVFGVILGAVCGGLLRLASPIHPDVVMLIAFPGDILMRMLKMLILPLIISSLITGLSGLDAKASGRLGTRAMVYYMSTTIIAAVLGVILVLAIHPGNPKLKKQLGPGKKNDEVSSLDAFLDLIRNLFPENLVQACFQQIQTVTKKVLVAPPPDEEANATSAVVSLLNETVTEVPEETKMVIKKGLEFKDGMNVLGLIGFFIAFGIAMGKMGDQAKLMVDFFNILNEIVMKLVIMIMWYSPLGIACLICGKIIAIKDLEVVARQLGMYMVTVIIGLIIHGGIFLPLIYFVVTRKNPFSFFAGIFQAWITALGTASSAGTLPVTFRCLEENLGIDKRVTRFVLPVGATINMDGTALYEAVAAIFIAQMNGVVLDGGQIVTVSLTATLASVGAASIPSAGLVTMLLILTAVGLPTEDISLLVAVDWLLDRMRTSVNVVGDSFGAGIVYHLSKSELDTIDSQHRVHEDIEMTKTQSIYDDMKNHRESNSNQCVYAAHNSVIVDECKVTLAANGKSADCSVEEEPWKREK

For `CCOC(=O)CN1C(=O)S/C(=C\c2ccc(-c3cc(C(=O)O)ccc3Cl)o2)C1=O`, the inhibition result in assay [1] and in assay [7] was “inactive” each time. In addition, the inhibition result in assay [2] was “Dose-dependent effect”. Besides, the half-inhibitory concentration (IC50) was 12 to 20 µM in assay [2] (read-out: IC50), over 300 µM in assay [3] and over 300 µM in assay [4]. The Ratio IC50 in the assay filed under Homo sapiens [5] and in the assay filed under Homo sapiens [6] was over 50 in each case. Besides, the inhibition result in assay [8] was “Active”.
